The results in this text go back to ChEMBL document CHEMBL3351678, “Benzoquinones as inhibitors of botulinum neurotoxin serotype A” (Bioorg Med Chem, 2014).

Broadly, the IC50 is the concentration that inhibits the measured activity by half. For orientation: Ki means a dissociation constant, usually derived from enzyme kinetics or from competition with a known ligand. A low value points to higher affinity.

Experiment [1] has as its target Botulinum neurotoxin type A (Clostridium botulinum) (UniProt P0DPI0). In words: Inhibition of recombinant Clostridium botulinum neurotoxin serotype A light chain assessed as Kinact to KI ratio at 50 uM after 1.5 hrs by SNAPtide FRET based assay.
In experiment [2] the target is T1, Botulinum neurotoxin type A (Clostridium botulinum, UniProt P0DPI0). In words: Competitive inhibition of recombinant Clostridium botulinum neurotoxin serotype A light chain assessed as [13C]-labeled 9-mer cleavage product formation using 66-mer substrate after 25 mins by LC-MS method. Summed up: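 66-mer SNAP-25 substrate (5 µM) cleaved by recombinant BoNT/A LC (0.8 nM) in 40 mM HEPES pH 7.4 for 25 min. Quenched with 20% TFA. 13C-labelled 9-mer internal standard added, and cleavage product quantified by LCMS relative to it. IC50 derived from initial velocities using the rearranged IC50 equation.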
T1 sequence (P0DPI0 2-448 limits assumed): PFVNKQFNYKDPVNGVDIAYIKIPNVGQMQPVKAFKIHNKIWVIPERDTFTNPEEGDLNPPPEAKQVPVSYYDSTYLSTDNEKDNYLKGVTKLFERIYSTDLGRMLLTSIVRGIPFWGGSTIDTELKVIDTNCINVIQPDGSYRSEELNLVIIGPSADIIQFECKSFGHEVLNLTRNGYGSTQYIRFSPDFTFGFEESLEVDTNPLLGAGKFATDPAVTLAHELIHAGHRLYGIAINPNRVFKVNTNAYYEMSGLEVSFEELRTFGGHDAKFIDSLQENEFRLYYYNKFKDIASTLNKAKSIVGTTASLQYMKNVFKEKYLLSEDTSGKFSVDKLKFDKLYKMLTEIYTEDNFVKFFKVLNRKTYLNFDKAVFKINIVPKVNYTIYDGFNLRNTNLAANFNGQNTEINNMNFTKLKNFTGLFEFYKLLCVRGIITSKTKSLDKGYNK

The nature of experiment [3]: Glutathione reactivity at 1 mM in presence of 1 mM glutathione containing PBS and 1 mM EDTA buffer at pH 7.4 assessed as second order rate constant by spectrophotometry by Ellman's method. Summed up:
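Compound and glutathione (1 mM each) in PBS + 1 mM EDTA, pH 7.4. Free thiol followed over time by 1:10 dilution into 4 mg/mL DTNB, A412, with compound blanks and a GSH standard curve. Second-order kGSH of Michael adduct formation derived from 1/[GSH] − 1 = 2kGSH·t.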

Experiment [4] can be described thus: Glutathione reactivity at 1 mM in presence of 1 mM glutathione containing PBS and 1 mM EDTA buffer at pH 7.4 assessed as remaining GSH level after 10 seconds by spectrophotometry by Ellman's method. Summed up:
(§1)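 Compound (1 mM) incubated with glutathione (1 mM) in PBS + 1 mM EDTA, pH 7.4. At each time point, an aliquot was diluted 1:10 into 4 mg/mL DTNB and absorbance read at 412 nm. Compound blanks included. Free GSH quantified against a 0–1.25 mM GSH standard curve and expressed as % remaining.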
On the technique in general: In Ellman's method for cholinesterases, released thiocholine reacts with DTNB.

Experiment [5] is described as follows: Glutathione reactivity at 1 mM in presence of 1 mM glutathione containing PBS and 1 mM EDTA buffer at pH 7.4 assessed as remaining GSH level after 30 mins by spectrophotometry by Ellman's method. Summed up:
as §1

Experiment [6] in a line: Glutathione reactivity at 1 mM in presence of 1 mM glutathione containing PBS and 1 mM EDTA buffer at pH 7.4 assessed as remaining GSH level after 1 hr by spectrophotometry by Ellman's method. Summed up: as §1
Experiment [7] deals with Botulinum neurotoxin type A (Clostridium botulinum) (UniProt P0DPI0). In words: Irreversible inhibition of recombinant Clostridium botulinum neurotoxin serotype A light chain assessed as Kinact to KI ratio after 1.5 hrs by SNAPtide FRET based assay.
Chain of Botulinum neurotoxin type A (Clostridium botulinum) (P0DPI0 2-448 limits assumed): as above
Experiment [8] shares this target. In words: Time dependent inhibition of recombinant Clostridium botulinum neurotoxin serotype A light chain assessed as Kinact to KI ratio at 200 uM by SNAPtide FRET based assay. Summed up: (§2)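 Recombinant 425-residue BoNT/A light chain (18.5 nM) with 5 µM SNAPtide FRET substrate in 40 mM HEPES, 0.1% Triton X-100, pH 7.4. Inhibitor is present with enzyme and substrate, without preincubation, across a range of concentrations.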

Experiment [9] concerns the target T1, Botulinum neurotoxin type A. In words: Competitive inhibition of recombinant Clostridium botulinum neurotoxin serotype A light chain assessed as reduction in benzoquinone-mediated BoNT/A inactivation by SNAPtide FRET based assay.
Experiment [10] has the same target. In words: Competitive inhibition of recombinant Clostridium botulinum neurotoxin serotype A light chain assessed as reduction in initial rates of BoNT/A LC activity by SNAPtide FRET based assay. Summed up: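 Recombinant 425-aa BoNT/A LC (18.5 nM) and SNAPtide (5 µM) in 40 mM HEPES + 0.1% Triton X-100, pH 7.4. Cleavage read by fluorescence. Velocities fitted to V = Vcontrol/(1 + [I]/IC50) to give IC50.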

For experiment [11] the target is unchanged. In words: Competitive inhibition of Clostridium botulinum neurotoxin serotype A light chain.
Experiment [12] concerns the target Botulinum neurotoxin type A (Clostridium botulinum) (UniProt P0DPI0). In words: Inhibition of recombinant Clostridium botulinum neurotoxin serotype A light chain assessed as [13C]-labeled 9-mer cleavage product formation at 50 uM using 66-mer substrate after 25 mins by LC-MS method. Summed up: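 Inhibitors at 50 µM with recombinant BoNT/A LC (0.8 nM) and 66-mer substrate (5 µM) in 40 mM HEPES pH 7.4. Cleavage ran 25 min, then quenched with 20% TFA. 9-mer product quantified by LCMS against a 13C-labelled 9-mer internal standard.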

For experiment [13] the target is unchanged. In words: Time dependent inhibition of recombinant Clostridium botulinum neurotoxin serotype A light chain assessed as Kinact to KI ratio after 1.5 hrs by SNAPtide FRET based assay. Summed up:
as §2

The source made the active and inactive calls. The rule behind the calls is not given here.

As for `COC1=CC(=O)C(c2ccc(C)cc2)=CC1=O`, in experiment [1], the inhibition entry was “inactive”.

Regarding `C[C@]12CC[C@@H]3c4ccc(C5=CC(=O)C=CC5=O)cc4CC[C@H]3[C@@H]1CCC2=O`, in experiment [1], the Ratio stood at 3.9 M⁻¹ s⁻¹.

For the compound `COc1ccc(OC)c(Cn2cnc(C(=O)NCc3ccc(-c4ccccc4)cc3)n2)c1`, the IC50 in experiment [2] (read-out: IC50) was 40 µM.

With `COc1cccc2c1C(=O)C=CC2=O`, the Ratio in [1] amounted to 0.99 M⁻¹ s⁻¹. Besides, the K in [3] worked out at 0.053 min⁻¹. The Activity was 80% in [4], 27% in experiment [5] and 14% in experiment [6].

Regarding `O=C1C=CC(=O)C(Cn2cnc(C(=O)NCc3ccc(-c4ccccc4)cc3)n2)=C1`, the half-inhibitory concentration (IC50) in experiment [2] (read-out: IC50) amounted to 2.5 µM.

`O=C1C=CC(=O)C(CCC(=O)O)=C1`: the Ratio in experiment [1] stood at 1.2 M⁻¹ s⁻¹. For the same compound, in [2], the IC50 entry is “Not Active”.

With `O=C1C=CC(=O)C(c2ccc(I)cc2)=C1`, in [1], the Ratio was 10 M⁻¹ s⁻¹.

For `COC(=O)c1cccc(NC2=CC(=O)C=CC2=O)n1`, in experiment [2] (read-out: IC50), the IC50 was determined as 14 µM.

Regarding `COc1ccc(OC)c(Nc2cccc(C(=O)NCc3ccc(Oc4ccccc4)cc3)n2)c1`, the IC50 in experiment [2] (read-out: IC50) came to 200 µM.

With `O=C1C=CC(=O)c2cc(O)ccc21`, the Ratio is 0.94 M⁻¹ s⁻¹ in experiment [1] and 1.17 M⁻¹ s⁻¹ in [7]. The K in experiment [3] worked out at 0.036 min⁻¹. Moreover, the Activity stood at 71% in experiment [4], 32% in experiment [5] and 22% in [6].

Take `O=C1C=CC(=O)c2ccccc21`: in experiment [1], the Ratio was 2 M⁻¹ s⁻¹. For the same compound, the Activity in experiment [4] came to 47%; in experiment [5], 20%.

For the compound `O=C(NCc1ccc(Oc2ccccc2)cc1)c1ccccn1`, in experiment [2] (read-out: IC50), the half-inhibitory concentration (IC50) came out at 570 µM.

For `CC1=CC(=O)C=C(C)C1=O`, the inhibition entry in [1] was “inactive”. Besides, the Activity in experiment [4] is 22%; in experiment [5] it was 0%.

With `COc1ccc(OC)c(CNCC(=O)Nc2cccc(OCc3ccccc3)c2)c1`, the IC50 in [2] (read-out: IC50) is 25 µM.

In the case of `O=C1C=CC(=O)C(CC(=O)O)=C1`, in experiment [1], the Ratio amounted to 0.56 M⁻¹ s⁻¹. In addition, the half-maximal inhibitory concentration (IC50) in [2] (read-out: IC50) was 9.3 µM.

Regarding `O=C1C=CC(=O)c2c(O)cccc21`, the results for the Ratio in experiment [1], in [8] and in experiment [7] were 5.3 M⁻¹ s⁻¹, 3.35 M⁻¹ s⁻¹ and 3.71 M⁻¹ s⁻¹, respectively. The values for the Activity in experiment [4] and in experiment [5] were 44% and 32%, respectively.

In the case of `O=C1C=CC(=O)C(Nc2cccc(C(=O)NCc3ccc(Oc4ccccc4)cc3)n2)=C1`, the Ratio in experiment [1] amounted to 1.7 M⁻¹ s⁻¹. In [2] (read-out: IC50), the IC50 was found to be 2.3 µM.

Take `COC1=CC(=O)C=CC1=O`: the Ratio in experiment [1] came out at 4.1 M⁻¹ s⁻¹.

For the compound `O=C1C=CC(=O)c2c(OCc3ccccc3)cccc21`, in experiment [1], the Ratio is 2 M⁻¹ s⁻¹. The Activity in [4] is 57%; in experiment [5] it was 39%.

For `COC1=C(c2ccc(C)cc2)C(=O)C=CC1=O`, the Ratio in experiment [1] came to 9.5 M⁻¹ s⁻¹. Besides, the Activity in experiment [4] is 25%; in experiment [5], 19%.

As to `NCC(=O)Nc1ccc(Oc2ccccc2)cc1`, the IC50 in experiment [9] turned out to be 258 µM; in [2] (read-out: IC50), 120 µM; in experiment [10], 163 µM.

On to `O=C1C=CC(=O)C(Nc2ccccn2)=C1`, for which the IC50 in experiment [2] (read-out: IC50) worked out at 97 µM.

`ONCC12CC3CC(CC(C3)C1)C2` displayed an inhibition constant Ki in experiment [11] of 0.46 µM. In addition, the half-inhibitory concentration (IC50) in experiment [9] was 1.5 µM; in experiment [10], 1.6 µM.

Take `O=C1C=CC(=O)C=C1`: the Ratio worked out at 17 M⁻¹ s⁻¹ in [1], 12.4 M⁻¹ s⁻¹ in [7] and 11.8 M⁻¹ s⁻¹ in experiment [13]. Besides, the inhibition entry in [12] is “Active”. Besides, the Activity is 24% in experiment [4] and 6% in experiment [5].

For `CC1=CC(=O)C=CC1=O`, the Ratio in experiment [1] amounted to 2.5 M⁻¹ s⁻¹. The Activity in experiment [4] turned out to be 35%; in experiment [5], 5%.

As to `O=C1C=C(Cl)C(=O)C=C1Cl`, the Ratio in experiment [1] turned out to be 84 M⁻¹ s⁻¹. Also, the Activity in [4] and in experiment [5] was 0% throughout.

In the case of `CC1=CC(=O)C(C(C)C)=CC1=O`, the Ratio in experiment [1] is 0.38 M⁻¹ s⁻¹.

`O=C1C=CC(=O)C(CNCC(=O)Nc2cccc(OCc3ccccc3)c2)=C1`: the half-maximal inhibitory concentration (IC50) in experiment [2] (read-out: IC50) was found to be 18 µM.

As for `O=C1C=CC(=O)C(c2ccccc2)=C1`, the Ratio in [1] amounted to 9.7 M⁻¹ s⁻¹. Also, the Activity in [4] worked out at 21%; in experiment [5], 8%.

Take `NCC(=O)Nc1cccc(OCc2ccccc2)c1`: the IC50 in experiment [2] (read-out: IC50) was found to be 417 µM.

For `O=C(NCc1ccc(-c2ccccc2)cc1)c1nc[nH]n1`, the concentration for half-maximal inhibition (IC50) in experiment [2] (read-out: IC50) was found to be 210 µM.

Take `CC1=CC(=O)c2ccccc2C1=O`: the Ratio in experiment [1] came to 1.1 M⁻¹ s⁻¹.

For `O=C1C=CC(=O)C(Cl)=C1`, in experiment [1], the Ratio came to 51 M⁻¹ s⁻¹.

As to `NCC(=O)NCc1ccc(-c2ccccc2)cc1`, the IC50 in experiment [2] (read-out: IC50) worked out at 160 µM.

Turning to `COC1=CC(=O)C=C(OC)C1=O`, the inhibition result in experiment [1] is “inactive”. For the same compound, the values for the Activity in experiment [4] and in experiment [5] were 45% and 0%, respectively.

As to `O=C1C=CC(=O)c2c(O)ccc(O)c21`, in [1], the Ratio is 2.2 M⁻¹ s⁻¹. Also, the K in experiment [3] is 0.025 min⁻¹. The values for the Activity in experiment [4], in experiment [5] and in experiment [6] were 85%, 39% and 26%, respectively.

For `CC(=O)Oc1cccc2c1C(=O)C=CC2=O`, the Ratio in experiment [1] amounted to 4 M⁻¹ s⁻¹. Further, the Activity in experiment [4] came to 51%; in experiment [5] it was 26%.

For `Cc1ccc(C2=CC(=O)c3ccccc3C2=O)cc1`, the Ratio in experiment [1] was 0.91 M⁻¹ s⁻¹.

With `COC1=CC(=O)C(OC)=C(c2ccc(C)cc2)C1=O`, in experiment [1], the Ratio was determined as 0.82 M⁻¹ s⁻¹. Also, in [3], the K is 0.032 min⁻¹. Moreover, the Activity in experiment [4] was found to be 89%; in [5], 49%; in experiment [6], 35%.
